Data on seven molecules can be found in PMC8985159 (RSC Chemical Biology, 2022).

Assay [1] concerns the target T1, Sirt2 (Homo sapiens, UniProt Q8IXJ6).
T1 sequence (Q8IXJ6 56-356): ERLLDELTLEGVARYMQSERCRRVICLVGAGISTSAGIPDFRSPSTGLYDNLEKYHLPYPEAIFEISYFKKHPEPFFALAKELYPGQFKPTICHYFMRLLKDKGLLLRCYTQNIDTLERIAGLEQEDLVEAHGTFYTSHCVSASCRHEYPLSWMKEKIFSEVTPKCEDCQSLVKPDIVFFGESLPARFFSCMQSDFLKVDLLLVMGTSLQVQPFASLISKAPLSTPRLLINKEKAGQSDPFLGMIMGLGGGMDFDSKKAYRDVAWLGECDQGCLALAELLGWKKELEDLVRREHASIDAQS
To be noted: read-out: In vitro Sirt2 activity assay IC50; cited from earlier work.

For assay [2], the target named is T2, N-terminally labelled Nluc-Sirt2 fusion protein (Homo sapiens, UniProt Q8IXJ6).
T2 sequence (Q8IXJ6 50-356): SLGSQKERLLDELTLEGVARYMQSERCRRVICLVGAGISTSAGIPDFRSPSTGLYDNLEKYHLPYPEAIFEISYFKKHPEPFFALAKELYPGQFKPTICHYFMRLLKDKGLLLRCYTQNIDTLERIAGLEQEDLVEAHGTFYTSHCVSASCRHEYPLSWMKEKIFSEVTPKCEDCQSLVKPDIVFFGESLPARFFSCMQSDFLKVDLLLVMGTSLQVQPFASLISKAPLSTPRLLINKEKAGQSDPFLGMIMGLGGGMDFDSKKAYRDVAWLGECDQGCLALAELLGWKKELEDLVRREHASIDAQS
The assay is described as follows: NanoBRET assay, N-terminal Nluc-Sirt2 fusion in HEK293T cells.

The next assay concerns the target T3, Sirt3_118-395 (Homo sapiens, UniProt Q9NTG7).
T3 sequence (Q9NTG7 118-395): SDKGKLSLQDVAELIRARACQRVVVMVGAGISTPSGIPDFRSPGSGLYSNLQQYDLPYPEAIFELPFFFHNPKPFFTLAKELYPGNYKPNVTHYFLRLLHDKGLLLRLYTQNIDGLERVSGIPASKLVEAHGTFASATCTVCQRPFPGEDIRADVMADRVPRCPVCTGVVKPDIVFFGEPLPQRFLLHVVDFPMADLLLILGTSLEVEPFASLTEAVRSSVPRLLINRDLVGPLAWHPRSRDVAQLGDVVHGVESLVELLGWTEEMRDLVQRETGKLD
The assay is described as follows: Sirtuin deacetylation activity assay. In kind it is biochemical.

For assay [3], the target named is T4, Sirt2_56-356 (Homo sapiens, UniProt Q8IXJ6).
T4 sequence (Q8IXJ6 56-356): T1 sequence (Q8IXJ6 56-356)
The assay is described as follows: Sirtuin deacetylation activity assay. The assay is classed as biochemical.

Assay [4] deals with T4, Sirt2_56-356. The assay is described as follows: Sirt2 demyristoylation activity assay. In kind it is biochemical.
The subject of another assay is PC-3M-luc cells. The assay is described as follows: Migration assay. The assay is classed as cell-based, human. Conditions: Homo sapiens, read-out: migration inhibition.
In another assay the target is T5, human recombinant HDAC6 (Homo sapiens, UniProt Q9UBN7).
T5 sequence (Q9UBN7 1-1215): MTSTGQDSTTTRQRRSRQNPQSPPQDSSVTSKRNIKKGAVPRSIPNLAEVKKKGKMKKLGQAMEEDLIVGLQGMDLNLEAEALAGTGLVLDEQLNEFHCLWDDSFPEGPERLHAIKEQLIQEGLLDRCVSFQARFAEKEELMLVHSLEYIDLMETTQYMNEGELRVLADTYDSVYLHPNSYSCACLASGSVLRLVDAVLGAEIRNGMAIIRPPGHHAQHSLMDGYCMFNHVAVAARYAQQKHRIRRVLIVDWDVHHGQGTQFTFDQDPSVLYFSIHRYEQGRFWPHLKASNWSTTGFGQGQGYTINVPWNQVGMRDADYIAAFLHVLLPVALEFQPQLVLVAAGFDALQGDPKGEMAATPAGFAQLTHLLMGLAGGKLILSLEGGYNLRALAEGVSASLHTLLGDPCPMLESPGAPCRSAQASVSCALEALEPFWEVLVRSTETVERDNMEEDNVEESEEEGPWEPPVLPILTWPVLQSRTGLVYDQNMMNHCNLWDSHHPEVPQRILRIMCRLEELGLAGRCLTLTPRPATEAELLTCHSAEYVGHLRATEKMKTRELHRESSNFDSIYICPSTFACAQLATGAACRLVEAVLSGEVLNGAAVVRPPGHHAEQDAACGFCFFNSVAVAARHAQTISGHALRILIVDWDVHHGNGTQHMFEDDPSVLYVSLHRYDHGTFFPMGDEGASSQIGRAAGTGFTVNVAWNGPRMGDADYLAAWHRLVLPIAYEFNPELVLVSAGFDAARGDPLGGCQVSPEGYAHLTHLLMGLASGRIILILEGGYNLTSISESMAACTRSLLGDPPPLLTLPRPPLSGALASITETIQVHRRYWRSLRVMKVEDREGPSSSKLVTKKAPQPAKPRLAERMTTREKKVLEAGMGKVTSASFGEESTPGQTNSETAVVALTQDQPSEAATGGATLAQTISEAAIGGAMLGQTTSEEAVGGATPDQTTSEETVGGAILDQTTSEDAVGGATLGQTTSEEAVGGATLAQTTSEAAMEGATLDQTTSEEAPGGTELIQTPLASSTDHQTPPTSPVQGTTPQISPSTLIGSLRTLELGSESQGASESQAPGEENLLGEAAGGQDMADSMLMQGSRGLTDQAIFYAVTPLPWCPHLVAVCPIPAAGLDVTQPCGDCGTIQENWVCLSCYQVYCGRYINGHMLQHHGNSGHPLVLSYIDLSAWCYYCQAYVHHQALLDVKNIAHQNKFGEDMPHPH
The assay is described as follows: HDAC6 activity assay. In kind it is biochemical. The method in brief: (§1)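 Enzyme was incubated with serially diluted test compound in DMSO and ZMAL (added from a 126 μM solution) for 90 min at 37 °C. Stop solution (33 μM trichostatin A, 6 mg/mL trypsin) was added, followed by 30 min at 37 °C. Fluorescence read at Ex 390 / Em 460 nm.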

The target of a further assay is T6, Sirt1_134-747 (Homo sapiens, UniProt Q96EB6).
T6 sequence (Q96EB6 134-747): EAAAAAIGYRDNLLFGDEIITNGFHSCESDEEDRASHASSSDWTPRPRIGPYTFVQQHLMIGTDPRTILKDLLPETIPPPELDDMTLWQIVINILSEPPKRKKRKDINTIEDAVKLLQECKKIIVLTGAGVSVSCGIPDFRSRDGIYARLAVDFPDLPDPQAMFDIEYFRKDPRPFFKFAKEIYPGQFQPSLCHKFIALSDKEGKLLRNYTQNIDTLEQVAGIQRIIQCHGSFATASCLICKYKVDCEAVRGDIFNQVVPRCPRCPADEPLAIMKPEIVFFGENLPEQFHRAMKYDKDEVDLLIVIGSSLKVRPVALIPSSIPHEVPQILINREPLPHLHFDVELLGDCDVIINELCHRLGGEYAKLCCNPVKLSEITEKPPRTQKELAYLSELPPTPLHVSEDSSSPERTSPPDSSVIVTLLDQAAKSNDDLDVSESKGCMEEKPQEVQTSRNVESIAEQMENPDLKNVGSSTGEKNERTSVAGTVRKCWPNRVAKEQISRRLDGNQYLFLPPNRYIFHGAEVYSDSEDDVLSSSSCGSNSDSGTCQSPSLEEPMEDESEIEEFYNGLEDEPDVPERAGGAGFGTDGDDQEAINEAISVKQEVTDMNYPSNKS
Put plainly: Sirtuin deacetylation activity assay. The assay is classed as biochemical.

The target of the next assay is human recombinant HDAC1 (Homo sapiens, UniProt Q13547). Put plainly: HDAC1 activity assay. The assay is classed as biochemical. The method in brief:
as §1

For assay [5], the target named is T4, Sirt2_56-356. The assay is described as follows: Fluorescence polarization assay. In kind it is binding.
The subject of assay [6] is α-tubulin acetylation in PC-3M-luc cells. The assay is described as follows: Acetylation levels of α-tubulin by immunofluorescence. In kind it is cell-based, human. Conditions: 20 μM, 5 hours. The method in brief:
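PC-3M-luc cells were plated at 20 000 per well, incubated overnight at 37 °C and 5% CO2, then exposed to 20 μM test compound for 5 h. They were fixed in 4% PFA for 8–10 min at RT and extracted with PBS/0.1% Triton X-100. Blocking used PBS/0.1% Triton/5% FCS. […] Read-out was immunofluorescence microscopy.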

Assay [7] deals with T1, Sirt2. The assay is described as follows: Determination of kinetic parameters for ZMAL and ZMML. In kind it is biochemical. Conditions: substrate of Sirt2; mean ± SD (n = 3).
The mark [8] stands for this setting: tracer 13 2 μM, HEK293T, 2 h, mean ± SD.
Where [9] appears, read: In vitro Sirt2 activity assay IC50, Table 2.

Like-named read-outs stand apart in the source and are kept apart here.

Sequence of human recombinant HDAC1 (Q13547 whole entry): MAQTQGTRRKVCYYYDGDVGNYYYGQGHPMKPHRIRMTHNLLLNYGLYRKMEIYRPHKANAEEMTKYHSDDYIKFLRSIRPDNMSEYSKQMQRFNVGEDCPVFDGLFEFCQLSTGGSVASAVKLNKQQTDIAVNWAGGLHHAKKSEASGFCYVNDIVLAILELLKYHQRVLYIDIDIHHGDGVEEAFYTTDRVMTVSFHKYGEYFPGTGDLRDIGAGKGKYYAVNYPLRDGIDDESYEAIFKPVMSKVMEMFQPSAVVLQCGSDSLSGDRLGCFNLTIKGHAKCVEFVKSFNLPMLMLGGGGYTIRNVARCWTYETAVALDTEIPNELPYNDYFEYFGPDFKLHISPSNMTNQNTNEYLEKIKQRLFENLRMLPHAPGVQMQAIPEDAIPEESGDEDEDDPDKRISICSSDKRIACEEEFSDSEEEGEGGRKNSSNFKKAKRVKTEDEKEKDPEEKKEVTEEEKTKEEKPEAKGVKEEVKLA

With `O=C(NCc1cccnc1)c1ccc2c(c1)C1C3CCC(C3)C1C(c1ccccc1)N2` (stereo not shown) [AEM2, reference compound], the IC50 (as a rule, the concentration that gives 50% inhibition) on Sirt2 [1] was 3.8 µM; in assay [2] (read-out: NanoBRET assay IC50, tracer 13 2 μM, HEK293T, 2 h, mean ± SD), 5.2 ± 0.2 µM.

On to `CCCCCCCC(=O)Nc1ncc(Cc2cccc(OCc3cn(CCOC)nn3)c2)s1` [Compound 5], for which the IC50 against Sirt3_118-395 was above 100 µM; against Sirt2_56-356 [3] (Sirt2 Deacet. IC50, mean ± SD), 0.46 ± 0.21 µM; on human recombinant HDAC6, above 100 µM; at Sirt1_134-747 it was above 100 µM; on human recombinant HDAC1 it was above 100 µM. Further, the inhibition at 20 µM at Sirt2_56-356 [4] (read-out: Sirt2 Demyr. percentage of inhibition) is 23.2%. Also, the inhibition at 10 µM with PC-3M-luc cells came to 35%. For the same molecule, the “NanoBRET assay IC50” value in assay [2] (setting [8]) was “did not detect cellular Sirt2 binding”. For the same molecule, on Sirt2_56-356 [5], the “Sirt2 binding in the FP assay compared to SirReal2 (in words)” value is given as “weaker binding”.

With `COCCn1cc(COc2cccc(Cc3cnc(NC(=O)CSc4nc(-c5ccccc5)cc(-c5ccccc5)n4)s3)c2)nn1` [Compound 7], the IC50 against Sirt3_118-395 is above 100 µM; at Sirt2_56-356 [3] (Sirt2 Deacet. IC50, mean ± SD) it was 620 ± 72 µM; on Sirt2_56-356 [4], above 100 µM; on human recombinant HDAC6, above 100 µM; against Sirt1_134-747, above 100 µM; on human recombinant HDAC1 it was above 100 µM. Besides, at Sirt2_56-356 [3] (Sirt2 deacetylation), the “decreased potency compared to the positive control SirReal2” value was “more than 1000 fold”. Moreover, the “acetylation levels of α-tubulin” value in assay [6] is “Only weak effects”. The “NanoBRET assay IC50” value in [2] (setting [8]) is “did not detect cellular Sirt2 binding”. The “Sirt2 binding in the FP assay compared to SirReal2 (in words)” value on Sirt2_56-356 [5] was “weaker binding”.

For the molecule `Cc1cc(C)nc(SCC(=O)Nc2ncc(Cc3cccc(OCc4cn(Cc5ccccc5C)nn4)c3)s2)n1` [Compound 8], the IC50 against Sirt3_118-395 was above 100 µM; at Sirt2_56-356 [3] (setting [9]), 0.16 ± 0.02 µM; at Sirt2_56-356 [4] it was 3.9 ± 0.2 µM; on human recombinant HDAC6, above 100 µM; at Sirt1_134-747, above 100 µM; in [2], 1 ± 0.05 µM. Moreover, the IC50 at human recombinant HDAC1 was above 100 µM.

On to `Cc1ccc(Cn2cc(COc3cccc(Cc4cnc(NC(=O)CSc5nc(C)cc(C)n5)s4)c3)nn2)cc1` [Compound 9], for which the IC50 at Sirt3_118-395 is above 100 µM; on Sirt2_56-356 [3] (setting [9]) it was 0.17 ± 0.02 µM; on Sirt2_56-356 [4], 2 ± 0.3 µM; at human recombinant HDAC6 it was above 100 µM; against Sirt1_134-747 it was above 100 µM; in [2] it was 0.4 ± 0.02 µM. The IC50 at human recombinant HDAC1 is above 100 µM.

Take `CC(=O)NCCCCC(NC(=O)OCc1ccccc1)C(=O)Nc1ccc2c(C)cc(=O)oc2c1` (stereo not shown) [ZMAL, Z-(Ac)Lys-AMC]: the Km (in general, the substrate concentration at which the rate is half of its maximum) at Sirt2 [7] was determined as 510 ± 95 µM.

`CCCCCCCCCCCCCC(=O)NCCCCC(NC(=O)OCc1ccccc1)C(=O)Nc1ccc2c(C)cc(=O)oc2c1` (stereo not shown) [ZMML]: the Km on Sirt2 [7] worked out at 6.7 ± 1 µM.
